Screening data deposited in PubChem BioAssay by several laboratories.
A selection: hits, their analogues and other compounds. The true share with any hit is near 2%.
PABP1 MLLE inh: blocks PAM2 peptide binding to the PABP1 MLLE domain. P11940. 360,000 compounds, 0.36% hits. AID 588489. GST-MLLE / FITC-PAM2 fluorescence polarization. inhibition, % at 20 µM; in the data active means inhibition above about 35%, passing the limit was not always enough;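 further: plate controls were DMSO wells with GST-MLLE for no effect and wells lacking GST-MLLE protein for full effect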
HCV NS3 hel inh: inhibitors of Hepatitis C virus NS3 helicase; NS3 helicase DNA unwinding, Cy5 molecular beacon fluorescence; inhibition, % at 10.9 µM; 290,000 compounds, 0.56% hits; AID 1800;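 active means inhibition above the mean of all tested compounds plus 3 SD, set per campaign, cut at about 35% in these data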;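 further: 0% = DMSO wells and 100% = thioflavine S control wells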
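Assay system – hepatitis C virus NS3 helicase domain fragment enzyme · Buffer or medium – MOPS pH 6.5, MgCl2, DTT, Tween20, BSA · Reagent – Cy5/quencher beacon DNA duplex and ATP to start · Compound – single 10.9 µM dose · Timing – 1 h at 25 °C · Technique – Cy5 beacon fluorescence read at start and 1 h · Measure – % inhibition of unwinding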
eIF4H FP inh: inhibitors of RNA binding by human eIF4H; 290,000 compounds, 0.94% hits; AID 2012; inhibition, % at 35 µM; eIF4H fluorescence polarization binding assay;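 further: calls also rest on retests at 20 µM and on dose response follow-up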
PABP FP inh: PABP-poly(A) binding inhibition; P11940; PABP-poly(A) RNA binding, fluorescence polarization; inhibition, % at 35 µM; 290,000 compounds, 1% hits;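 further: calls also rest on retests at 20 µM and on dose response follow-up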
HCV core dimer: HCV core protein dimerization inhibition | TR-FRET GST/Flag-core106 dimerization, 1536-well | inhibition, % at 5 µM | 300,000 compounds, 0.33% hits | AID 1899;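 active means inhibition above the mean of all tested compounds plus 3 SD, set per screening campaign, cut at about 45% in these data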
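Test system: GST/Flag-tagged HCV core106 proteins; Medium: KF-containing HEPES buffer, pH 7.45, DTT, CHAPS, BSA; Times: compound-protein-antibody incubation 4 h at 22.5 °C; Detection: TR-FRET 671 and 617 nm emission; Benchmarks: wells lacking GST-core106 and wells with excess unlabelled core106.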
DNA FID counter-1: fluorescent intercalator displacement, NS3 helicase counter-screen; 290,000 compounds, 0.17% hits; inhibition, % at 7.9 µM; DNA fluorescent intercalator displacement, fluorescence; in the data active means inhibition above about 37%;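 further: 0% = vehicle and 100% = reference compound; higher means more ethidium bromide displaced from hairpin DNA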
NS3 helicase cf: confirmation of Hepatitis C virus NS3 helicase inhibitors | shares compounds with HCV NS3 hel inh | NS3 helicase DNA unwinding, Cy5 molecular beacon fluorescence | inhibition, % at 10.9 µM | 1,600 compounds, 31% hits;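 active means inhibition above the mean of all tested compounds plus 3 SD, cutoff set per campaign, cut at about 36% in these data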
DNA FID counter-2: intercalator displacement, NS3 helicase counter-screen; 1,600 compounds, 4% hits; shares compounds with HCV NS3 hel inh; DNA fluorescent intercalator displacement, fluorescence; inhibition, % at 7.9 µM; in the data active means inhibition above about 37%;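 further: 0% = vehicle and 100% = reference compound; higher means more displacement of ethidium bromide from the DNA hairpin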
DNA FID DR: counter-screen for HCV NS3 helicase inhibitors: DNA intercalator displacement dose response; shares compounds with HCV NS3 hel inh; fluorescent intercalator displacement from DNA, fluorescence; IC50, µM; 120 tested, under 10 active; AID 2172
* = called active by the depositor; · = not tested or not shown. Unless noted, how the calls were made is not given here.

SMILES	PABP1 MLLE inh	HCV NS3 hel inh	eIF4H FP inh	PABP FP inh	HCV core dimer	DNA FID counter-1	NS3 helicase cf	DNA FID counter-2	others
COc1ccc(CCCNC(=O)C2Cc3c(-c4ccc5c(c4)OCO5)ccnc3O2)cc1 (centres undefined)	2	·	·	·	·	·	·	·
NC(=O)c1sc2nc(-c3ccco3)ccc2c1N	-2	74*	92*	80*	-17	-10	-6	0
Cc1c(C)n(CCC(=O)O)c2ccccc12	-8	17	4	8	0	-7	·	·
CC[C@]12c3[nH]c4ccc(Cl)cc4c3CCN1C(=O)[C@@H](CC(=O)NC/C=C(\C)CCC=C(C)C)C[C@@H]2C(=O)N1CCN(C(=O)C2CC2)CC1	-2	·	·	·	·	·	·	·
Cc1ccc2nc(N3C(=O)C(O)=C(C(=O)c4ccc(C)o4)C3c3cccc(O)c3)sc2c1 (centres undefined)	-37	44*	1	-4	11	-11	106*	4
O=C(N/N=C/c1cccn1-c1ccc([N+](=O)[O-])cc1)c1cccnc1	-6	65*	7	-3	19	-15	1	-3
Cc1cccn2c(=O)c3cc(C(=O)NCCN4CCOCC4)c(=N)n(CCc4ccccc4)c3nc12	-4	-27	6	13	3	18	·	·
COc1ccc(CCNC(=O)c2cc(-c3ccco3)nc3ccccc23)cc1	·	53*	75*	48*	65*	-31	7	-17
COc1ccc(CN(Cc2ccc(C(=O)O)cc2)C(=S)Nc2cccc(C)c2)cc1OC	-34	11	-4	10	4	-30	·	·
CC(=O)Nc1cncc(-c2cccc(S(C)(=O)=O)c2)n1	-1	·	·	·	·	·	·	·
Cc1ccc(NS(=O)(=O)c2c(C)[nH]c(C)c2C(=O)N2CCCCC2)c(Br)c1	-4	-1	-6	-2	4	-44	·	·
CCCOc1ccc(/C(O)=C2/C(=O)C(=O)N(c3ccccn3)C2c2ccc(OC)cc2)cc1C (centres undefined)	-7	69*	-3	1	22	-48	91*	-44	DNA FID DR=>79
O=C(CSc1ncccn1)NC(=O)NCc1ccco1	-109	1	34	-1	10	-4	·	·
CCOC(=O)C1=C(c2ccccc2)N=c2s/c(=C\c3ccco3)c(=O)n2C1c1cccs1 (centres undefined)	-97	48*	75	-1	69*	-19	24	-2
CC(C(=O)NC1C(=O)N2C(C(=O)O)=C(CSc3nnnn3C)CSC12)n1cc(Cl)cn1 (centres undefined)	43*	17	7	-5	-4	-16	·	·
COc1ccccc1OCC(=O)N1CCN(S(=O)(=O)c2ccc(Cl)cc2)CC1	-56	·	·	·	·	·	·	·
COc1ccc(C(CNC(=O)c2c(C)nn(Cc3ccc(C)cc3)c2Cl)N2CCOCC2)cc1 (centres undefined)	7	·	·	·	·	·	·	·
Cc1cc(C(=O)O)cc(S(=O)(=O)Nc2ccccc2C(=O)NC(C)c2ccccc2)c1C (centres undefined)	-2	25	-7	5	4	-22	·	·
COc1ccc(-n2cccc2/C=C2\C(=N)N3N=C(c4ccco4)SC3=NC2=O)cc1	-20	42*	44	-13	48*	-22	71*	-14	DNA FID DR=>79
Cc1occc1C(=O)NNC(=S)NC(=O)COc1ccc(Cl)cc1Cl	18	72*	-8	0	-4	-19	58*	-6	DNA FID DR=>79
O=C1Nc2ccccc2N2CCCC12 (centres undefined)	·	-4	-4	1	2	1	·	·
Cc1ccccc1CN1CC2=C(CCN(Cc3ccccc3)C2=O)N2CCN=C12	-10	·	·	·	·	·	·	·
O=C(O)CCNc1cc(N2CCN(C(=O)c3ccco3)CC2)c2noc3c2c1C(=O)c1ccccc1-3	-57	57*	101*	95*	-150	-13	76*	2
O=C1N/C(=C/c2cccs2)C(=O)N1Cc1ccccc1F	-9	-3	7	34	-1	9	·	·
